Measurements published in ChEMBL document CHEMBL1142812, “Synthesis and structure-activity relationship of imidazo[1,2-a]benzimidazoles as corticotropin-releasing factor 1 receptor antagonists” (Bioorg Med Chem Lett, 2005).
Values belong to the compound of their own block, whether it stands above or below them.

How the values were obtained:
[1] = target: T1, Corticotropin-releasing factor receptor 1 (Homo sapiens, UniProt P34998); experiment: Binding affinity for human corticotropin releasing factor receptor 1
T1 sequence (P34998 whole entry): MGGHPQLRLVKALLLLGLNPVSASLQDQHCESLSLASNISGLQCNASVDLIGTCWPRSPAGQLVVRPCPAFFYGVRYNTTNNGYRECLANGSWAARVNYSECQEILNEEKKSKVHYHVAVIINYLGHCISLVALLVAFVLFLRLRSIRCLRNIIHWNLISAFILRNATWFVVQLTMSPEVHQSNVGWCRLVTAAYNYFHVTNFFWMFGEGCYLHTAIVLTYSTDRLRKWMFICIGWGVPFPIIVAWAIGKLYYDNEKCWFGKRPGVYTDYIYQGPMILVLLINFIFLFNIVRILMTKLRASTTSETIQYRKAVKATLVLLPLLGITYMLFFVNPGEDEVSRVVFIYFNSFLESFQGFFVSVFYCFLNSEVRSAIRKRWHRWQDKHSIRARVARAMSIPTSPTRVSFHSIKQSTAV

[2] = Volume of distribution (dissolved in DMSO) at 2 mg/kg of intravenous administration in rat was determined; format: ADME, organism-based; parameters: dose 2 mg/kg, route intravenous; settings: in vivo
In short: (§1)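 Rats dosed with the compound at 10 mg/kg orally and 2 mg/kg intravenously, in 10/10/80 Cremophor/DMSO/water. Dosing volumes were 3 mL/kg p.o. and 1 mL/kg i.v. Plasma concentrations were followed over time to derive clearance, volume of distribution, terminal half-life, oral AUC and oral bioavailability.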

[3] = Plasma clearance (dissolved in DMSO) at 2 mg/kg of intravenous administration in rat was determined; format: ADME, organism-based; parameters: dose 2 mg/kg, route intravenous; in short: as §1
[4] = Plasma clearance (dissolved in DMSO) at 2 mg/kg of intravenous administration in rat was determined
[5] = Volume of distribution (dissolved in DMSO) at 2 mg/kg of […] administration in rat was determined; format: ADME, organism-based; parameters: dose 2 mg/kg; settings: in vivo
[6] = Brain concentration to plasma concentration ratio (dissolved in DMSO) at 2 mg/kg of intravenous administration in rat after 2 h; format: ADME, organism-based; parameters: dose 2 mg/kg, route intravenous; settings: brain and plasma, read-out: B/P
In short: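 Compound given intravenously to rats at 2 mg/kg in 10/10/80 Cremophor/DMSO/water at 1 mL/kg. Brain and plasma concentrations were measured at 2 h and expressed as a brain-to-plasma ratio.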

[7] = Mean plasma area under curve (dissolved in DMSO) at 10 mg/kg of oral administration in rat was determined; format: ADME, organism-based; parameters: dose 10 mg/kg, route oral; in short: as §1
[8] = Bioavailability (dissolved in DMSO) at 10 mg/kg of oral administration in rat was determined; format: ADME, organism-based; settings: in vivo; in short: as §1
[9] = Maximum peak plasma concentration (dissolved in DMSO) at 10 mg/kg of p.o. administration in rat was determined; settings: po
[10] = Terminal half life (dissolved in DMSO) at 2 mg/kg of intravenous administration in rat was determined; format: ADME, organism-based; parameters: dose 2 mg/kg, route intravenous; settings: in vivo; in short: as §1
[11] = Terminal half life (dissolved in DMSO) at 2 mg/kg of intravenous administration in rat was determined; settings: in vivo

Compound: CCCN(Cc1ccccc1)Cc1c(C(F)(F)F)nc2n(-c3c(C)cc(C)cc3C)c3ccccc3n12
Ki [1]: 4050 nM

Compound: CCCN(CC1CC1)C(=O)c1c(C)nc2n(-c3c(C)cc(C)cc3C)c3ccccc3n12
Ki [1]: 360 nM

Compound: CCCCN(Cc1ccccc1)Cc1c(C(F)(F)F)nc2n(-c3c(C)cc(C)cc3C)c3ccccc3n12
Ki [1]: 7710 nM

Compound: CCCN(Cc1c(C(F)(F)F)nc2n(-c3c(C)cc(C)cc3C)c3ccccc3n12)CC(F)(F)C(F)(F)F
Ki [1]: 75 nM

Compound: C=CCN(CC=C)Cc1c(C(F)(F)F)nc2n(-c3c(C)cc(C)cc3C)c3ccccc3n12
Ki [1]: 138 nM

Compound: Cc1cc(C)c(-n2c3ccccc3n3c(CN(CCc4ccccc4)CC(F)(F)F)c(C(F)(F)F)nc23)c(C)c1
Ki [1]: 744 nM

Compound: CCCCN(CC)Cc1c(C(F)(F)F)nc2n(-c3c(C)cc(C)cc3C)c3ccccc3n12
Ki [1]: 704 nM

Compound: Cc1cc(C)c(-n2c3ccccc3n3c(CN(CCC4CC4)CCC(F)(F)F)c(C(F)(F)F)nc23)c(C)c1
Ki [1]: 457 nM

Compound: CCN(CCC1CC1)Cc1c(C(F)(F)F)nc2n(-c3c(C)cc(C)cc3C)c3ccccc3n12
Ki [1]: 1410 nM

Compound: Cc1cc(C)c(-n2c3ccccc3n3c(CN(CC4CCC4)CC(F)(F)F)c(C(F)(F)F)nc23)c(C)c1
Ki [1]: 53 nM

Compound: CC(C)c1ccc(-n2c3ccccc3n3c(CN(CC4CC4)CC4CC4)c(C(F)(F)F)nc23)c(Br)c1
Ki [1]: 54 nM

Compound: Cc1cc(C)c(-n2c3ccccc3n3c(CN(CCC(F)(F)F)CC4CC4)c(C(F)(F)F)nc23)c(C)c1
Ki [1]: 13 nM

Compound: CCCN(Cc1c(C)nc2n(-c3c(C)cc(C)cc3C)c3ccccc3n12)CC1CC1
Ki [1]: 20 nM

Compound: CCCN(CC1CC1)C(=O)c1c(CC)nc2n(-c3c(C)cc(C)cc3C)c3ccc(F)cc3n12
Ki [1]: 930 nM

Compound: CCCN(Cc1c(C)nc2n(-c3c(C)cc(C)cc3C)c3ccc(F)cc3n12)CC1CC1
Ki [1]: 59 nM

Compound: CCCN(Cc1c(C(F)(F)F)nc2n(-c3c(C)cc(C)cc3C)c3ccccc3n12)CC1CC1
Vd [2]: 0.6 L/kg
clearance [3]: 5.1 mL/min/kg
CL/F [4]: 5.1 mL/min/kg
Vd [5]: 0.6 L/kg
Kp at 2 h [6]: 0.03
Ki [1]: 23 nM
AUC [7]: 11400 ng·h/mL
bioavailability [8]: 35%
Cmax [9]: 2380 ng/mL
half-life [10]: 4.1 h
half-life [11]: 4.1 h

Compound: CCCN(Cc1c(CC)nc2n(-c3c(C)cc(C)cc3C)c3ccc(F)cc3n12)CC1CC1
Ki [1]: 150 nM

Compound: CCCN(CCC1CC1)Cc1c(C(F)(F)F)nc2n(-c3c(C)cc(C)cc3C)c3ccccc3n12
Ki [1]: 362 nM

Compound: Cc1cc(C)c(-n2c3ccccc3n3c(CN(CC4CC4)CC4CC4)c(C(F)(F)F)nc23)c(C)c1
Ki [1]: 11 nM

Further compounds by falling Ki [1], results first:

Ki [1]: 3560 nM
Compound: CCCN(CC1CC1)C(=O)c1c(C(F)(F)F)nc2n(-c3c(C)cc(C)cc3C)c3ccccc3n12

Ki [1]: 2770 nM
Compound: CCN(Cc1ccccc1)Cc1c(C(F)(F)F)nc2n(-c3c(C)cc(C)cc3C)c3ccccc3n12

Ki [1]: 1600 nM
Compound: CCCN(CCc1ccccc1)Cc1c(C(F)(F)F)nc2n(-c3ccc(Cl)cc3Cl)c3ccccc3n12

Ki [1]: 1180 nM
Compound: CCCN(CC1CC1)C(=O)c1c(C)nc2n(-c3c(C)cc(C)cc3C)c3ccc(F)cc3n12

Ki [1]: 653 nM
Compound: Cc1cc(C)c(-n2c3ccccc3n3c(CN(CCC4CC4)CC(F)(F)F)c(C(F)(F)F)nc23)c(C)c1

Ki [1]: 618 nM
Compound: Cc1cc(C)c(-n2c3ccccc3n3c(CN(CCc4ccccc4)CCC(F)(F)F)c(C(F)(F)F)nc23)c(C)c1

Ki [1]: 573 nM
Compound: Cc1cc(C)c(-n2c3ccccc3n3c(CN(C)Cc4ccccc4)c(C(F)(F)F)nc23)c(C)c1

Ki [1]: 570 nM
Compound: CCCN(CC1CC1)C(=O)c1c(CC)nc2n(-c3c(C)cc(C)cc3C)c3ccccc3n12

Ki [1]: 410 nM
Compound: CCCN(CCc1ccccc1)Cc1c(C(F)(F)F)nc2n(-c3ccc(C(C)C)cc3Br)c3ccccc3n12

Ki [1]: 370 nM
Compound: CCCN(Cc1c(C(F)(F)F)nc2n(-c3ccc(Cl)cc3Cl)c3ccccc3n12)CC1CC1

Ki [1]: 333 nM
Compound: Cc1cc(C)c(-n2c3ccccc3n3c(CN(CCc4ccccc4)CCc4ccccc4)c(C(F)(F)F)nc23)c(C)c1

Ki [1]: 291 nM
Compound: Cc1cc(C)c(-n2c3ccccc3n3c(CN(CCC(F)(F)F)CC(F)(F)F)c(C(F)(F)F)nc23)c(C)c1

Ki [1]: 250 nM
Compound: CCCN(CCc1ccccc1)Cc1c(C(F)(F)F)nc2n(-c3c(C)cc(C)cc3C)c3ccccc3n12

Ki [1]: 240 nM
Compound: FC(F)(F)c1nc2n(-c3ccc(Cl)cc3Cl)c3ccccc3n2c1CN(CC1CC1)CC1CC1

Ki [1]: 150 nM
Compound: CCCN(Cc1c(C(F)(F)F)nc2n(-c3ccc(C(C)C)cc3Br)c3ccccc3n12)CC1CC1

Ki [1]: 75 nM
Compound: CCCN(Cc1c(C(F)(F)F)nc2n(-c3c(C)cc(C)cc3C)c3ccccc3n12)CC(F)(F)F

Ki [1]: 68 nM
Compound: CCCN(CCC(F)(F)F)Cc1c(C(F)(F)F)nc2n(-c3c(C)cc(C)cc3C)c3ccccc3n12

Ki [1]: 34 nM
Compound: Cc1cc(C)c(-n2c3ccccc3n3c(CN(CC4CC4)CC(F)(F)C(F)(F)F)c(C(F)(F)F)nc23)c(C)c1

Ki [1]: 28 nM
Compound: CCN(Cc1c(C(F)(F)F)nc2n(-c3c(C)cc(C)cc3C)c3ccccc3n12)CC1CC1

Ki [1]: 26 nM
Compound: CCCN(Cc1c(C(F)(F)F)nc2n(-c3c(C)cc(C)cc3C)c3ccccc3n12)CC1CCC1

Ki [1]: 21 nM
Compound: CCCN(Cc1c(CC)nc2n(-c3c(C)cc(C)cc3C)c3ccccc3n12)CC1CC1

Ki [1]: 7.1 nM
Compound: Cc1cc(C)c(-n2c3ccccc3n3c(CN(CC4CC4)CC(F)(F)F)c(C(F)(F)F)nc23)c(C)c1
